From ChEMBL document CHEMBL4002589, “Tri- and Tetrasubstituted Pyridinylimidazoles as Covalent Inhibitors of c-Jun N-Terminal Kinase 3” (J Med Chem, 2017)

Columns and labels:
[1] = target: Casein kinase I isoform delta (Homo sapiens) (UniProt P48730); assay: Inhibition of CK1 delta (unknown origin) assessed as residual activity at 1 uM relative to control
How it was run: (§1)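 Each inhibitor is tested at a single concentration, 1 µM or 0.5 µM depending on the compound. Results are reported as residual kinase activity.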

[2] = target: Mitogen-activated protein kinase kinase kinase 10 (Homo sapiens) (UniProt Q02779); assay: Inhibition of MAP3K10 (unknown origin) assessed as residual activity at 1 uM relative to control; how it was run: as §1
Chain of Mitogen-activated protein kinase kinase kinase 10 (Homo sapiens) (Q02779 whole entry, looked up): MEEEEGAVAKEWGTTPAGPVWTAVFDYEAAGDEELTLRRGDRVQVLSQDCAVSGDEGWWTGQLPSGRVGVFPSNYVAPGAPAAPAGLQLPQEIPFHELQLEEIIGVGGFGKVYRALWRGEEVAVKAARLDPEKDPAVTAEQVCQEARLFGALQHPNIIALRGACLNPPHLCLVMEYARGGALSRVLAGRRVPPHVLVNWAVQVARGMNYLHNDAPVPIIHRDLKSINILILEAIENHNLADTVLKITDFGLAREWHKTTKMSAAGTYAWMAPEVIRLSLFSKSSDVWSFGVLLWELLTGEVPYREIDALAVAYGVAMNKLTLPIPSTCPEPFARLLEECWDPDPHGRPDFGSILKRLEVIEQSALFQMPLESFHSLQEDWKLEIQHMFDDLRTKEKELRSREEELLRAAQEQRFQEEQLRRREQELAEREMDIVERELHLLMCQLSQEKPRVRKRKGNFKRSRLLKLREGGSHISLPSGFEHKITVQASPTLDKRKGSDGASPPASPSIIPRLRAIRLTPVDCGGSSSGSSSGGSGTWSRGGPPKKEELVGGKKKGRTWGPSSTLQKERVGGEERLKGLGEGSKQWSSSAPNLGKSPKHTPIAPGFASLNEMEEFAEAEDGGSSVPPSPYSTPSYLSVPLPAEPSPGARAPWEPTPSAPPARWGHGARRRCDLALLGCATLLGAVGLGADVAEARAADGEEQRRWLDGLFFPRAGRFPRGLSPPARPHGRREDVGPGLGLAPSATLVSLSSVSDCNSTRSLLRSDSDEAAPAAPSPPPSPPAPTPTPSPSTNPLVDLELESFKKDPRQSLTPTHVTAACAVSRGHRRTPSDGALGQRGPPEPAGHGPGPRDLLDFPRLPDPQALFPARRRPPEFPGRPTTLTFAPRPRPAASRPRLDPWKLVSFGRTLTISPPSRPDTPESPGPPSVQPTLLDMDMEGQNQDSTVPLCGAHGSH

[3] = target: Dual specificity protein kinase CLK4 (Homo sapiens) (UniProt Q9HAZ1); assay: Inhibition of CLK4 (unknown origin) assessed as residual activity at 1 uM relative to control; how it was run: as §1
Chain of Dual specificity protein kinase CLK4 (Homo sapiens) (Q9HAZ1 whole entry, looked up): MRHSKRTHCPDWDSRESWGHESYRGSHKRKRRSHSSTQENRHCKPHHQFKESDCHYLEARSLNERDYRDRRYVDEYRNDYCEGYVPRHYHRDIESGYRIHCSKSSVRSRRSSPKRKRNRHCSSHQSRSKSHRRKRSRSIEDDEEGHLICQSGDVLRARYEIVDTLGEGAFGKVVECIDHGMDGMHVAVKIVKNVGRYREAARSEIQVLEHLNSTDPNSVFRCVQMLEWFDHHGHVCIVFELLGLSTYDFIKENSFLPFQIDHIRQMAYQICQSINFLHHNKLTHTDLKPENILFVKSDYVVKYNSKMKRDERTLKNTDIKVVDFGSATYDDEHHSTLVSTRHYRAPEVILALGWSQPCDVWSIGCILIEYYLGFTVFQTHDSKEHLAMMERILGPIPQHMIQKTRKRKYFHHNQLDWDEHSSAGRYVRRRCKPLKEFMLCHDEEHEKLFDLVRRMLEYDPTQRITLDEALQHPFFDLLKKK

[4] = target: T1, Serine/threonine-protein kinase Sgk1 (Homo sapiens) (UniProt O00141); assay: Inhibition of full length human GST-tagged SGK1 expressed in Sf9 cells assessed as residual activity at 1 uM relative to control; how it was run: as §1
T1 sequence (whole entry): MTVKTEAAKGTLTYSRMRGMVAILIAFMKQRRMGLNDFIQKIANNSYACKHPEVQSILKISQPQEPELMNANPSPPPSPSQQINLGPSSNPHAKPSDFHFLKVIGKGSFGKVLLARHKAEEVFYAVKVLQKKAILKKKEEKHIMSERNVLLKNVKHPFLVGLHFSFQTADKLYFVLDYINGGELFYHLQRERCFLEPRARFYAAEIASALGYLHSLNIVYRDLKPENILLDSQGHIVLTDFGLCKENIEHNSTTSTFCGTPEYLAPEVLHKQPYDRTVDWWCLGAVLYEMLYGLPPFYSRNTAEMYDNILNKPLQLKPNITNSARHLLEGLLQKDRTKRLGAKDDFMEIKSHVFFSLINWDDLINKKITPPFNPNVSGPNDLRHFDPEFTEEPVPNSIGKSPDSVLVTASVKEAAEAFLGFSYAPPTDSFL

[5] = target: T2, Serine/threonine-protein kinase D3 (Homo sapiens) (UniProt O94806); assay: Inhibition of human PKC-nu (3 to 890 residues) expressed in Sf9 cells assessed as residual activity at 1 uM relative to control; how it was run: as §1
T2 sequence (whole entry): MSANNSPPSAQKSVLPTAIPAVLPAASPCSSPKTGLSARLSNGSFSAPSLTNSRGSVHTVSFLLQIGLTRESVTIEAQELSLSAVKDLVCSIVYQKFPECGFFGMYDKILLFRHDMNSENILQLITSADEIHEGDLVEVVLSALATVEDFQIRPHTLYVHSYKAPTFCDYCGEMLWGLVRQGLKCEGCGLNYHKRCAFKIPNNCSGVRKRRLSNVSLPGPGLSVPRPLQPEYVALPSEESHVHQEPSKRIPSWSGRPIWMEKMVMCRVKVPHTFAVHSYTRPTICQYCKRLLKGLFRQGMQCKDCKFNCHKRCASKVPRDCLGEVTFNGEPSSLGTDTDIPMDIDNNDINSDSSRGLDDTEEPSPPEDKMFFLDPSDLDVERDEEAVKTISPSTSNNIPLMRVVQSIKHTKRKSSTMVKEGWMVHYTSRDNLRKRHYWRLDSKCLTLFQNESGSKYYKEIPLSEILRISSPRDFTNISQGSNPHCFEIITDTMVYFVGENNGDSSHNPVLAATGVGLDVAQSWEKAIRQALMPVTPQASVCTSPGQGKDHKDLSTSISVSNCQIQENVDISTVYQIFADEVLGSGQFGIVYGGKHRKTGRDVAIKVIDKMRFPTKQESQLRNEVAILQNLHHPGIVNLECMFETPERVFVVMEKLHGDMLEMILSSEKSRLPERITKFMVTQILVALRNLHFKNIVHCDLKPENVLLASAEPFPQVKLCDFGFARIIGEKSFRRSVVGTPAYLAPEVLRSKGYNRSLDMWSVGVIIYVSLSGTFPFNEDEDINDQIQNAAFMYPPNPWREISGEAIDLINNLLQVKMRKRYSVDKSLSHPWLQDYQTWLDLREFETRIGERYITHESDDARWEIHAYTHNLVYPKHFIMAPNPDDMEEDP

[6] = target: Mitogen-activated protein kinase kinase kinase 11 (Homo sapiens) (UniProt Q16584); assay: Inhibition of MAP3K11 (unknown origin) assessed as residual activity at 1 uM relative to control; how it was run: as §1
Chain of Mitogen-activated protein kinase kinase kinase 11 (Homo sapiens) (Q16584 whole entry, looked up): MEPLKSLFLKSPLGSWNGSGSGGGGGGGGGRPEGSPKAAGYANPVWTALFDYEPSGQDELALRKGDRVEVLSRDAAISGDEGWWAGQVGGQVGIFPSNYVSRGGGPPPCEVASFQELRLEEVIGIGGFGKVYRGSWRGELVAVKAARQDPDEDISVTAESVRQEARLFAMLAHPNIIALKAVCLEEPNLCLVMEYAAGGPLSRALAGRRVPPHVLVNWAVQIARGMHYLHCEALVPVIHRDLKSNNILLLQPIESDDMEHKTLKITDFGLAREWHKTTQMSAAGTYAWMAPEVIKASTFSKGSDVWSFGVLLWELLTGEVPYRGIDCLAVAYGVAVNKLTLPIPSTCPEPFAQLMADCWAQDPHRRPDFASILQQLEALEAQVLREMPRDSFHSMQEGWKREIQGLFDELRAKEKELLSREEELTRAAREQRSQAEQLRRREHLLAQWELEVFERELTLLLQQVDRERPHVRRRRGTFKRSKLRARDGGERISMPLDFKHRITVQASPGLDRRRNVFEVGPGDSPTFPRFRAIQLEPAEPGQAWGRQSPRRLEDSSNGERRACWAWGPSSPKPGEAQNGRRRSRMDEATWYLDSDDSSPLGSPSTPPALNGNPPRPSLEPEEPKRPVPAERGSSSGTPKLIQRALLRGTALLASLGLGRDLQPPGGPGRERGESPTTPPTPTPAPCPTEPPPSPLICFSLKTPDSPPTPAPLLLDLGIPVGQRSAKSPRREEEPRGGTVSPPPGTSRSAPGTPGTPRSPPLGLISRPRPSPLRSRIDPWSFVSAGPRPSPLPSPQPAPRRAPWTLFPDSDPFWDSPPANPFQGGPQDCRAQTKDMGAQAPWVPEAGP

Measured: Activity

Chain of Casein kinase I isoform delta (Homo sapiens) (P48730 whole entry, looked up, canonical isoform): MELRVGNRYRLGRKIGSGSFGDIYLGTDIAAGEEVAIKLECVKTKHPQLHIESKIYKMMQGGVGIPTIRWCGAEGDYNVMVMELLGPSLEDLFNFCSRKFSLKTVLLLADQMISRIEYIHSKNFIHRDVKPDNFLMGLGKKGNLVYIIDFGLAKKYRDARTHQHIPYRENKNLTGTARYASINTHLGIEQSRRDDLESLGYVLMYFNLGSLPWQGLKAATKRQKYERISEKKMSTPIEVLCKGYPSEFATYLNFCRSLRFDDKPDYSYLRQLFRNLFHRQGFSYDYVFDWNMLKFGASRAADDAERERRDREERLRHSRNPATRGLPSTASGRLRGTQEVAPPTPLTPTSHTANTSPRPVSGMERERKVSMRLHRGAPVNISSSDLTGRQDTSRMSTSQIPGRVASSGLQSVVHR

C=CC(=O)Nc1cccc(C(=O)Nc2ccc(Nc3cc(-c4[nH]c(SC)nc4C)ccn3)cc2)c1
10 to 29%: all assays above
